Reference: PMC3165084 (Leukemia, 2011)
Marks after values point to notes of the source that are not given here.

Assays:
[1] = Plasma pharmacokinetics of tipifarnib, LCMS/MS, non-compartmental analysis; type: in vivo, human; conditions: for Tmax / AUC(0-t) / Cmax: human, plasma, oral; for Tmax: 1400 mg; for AUC(0-t): median AUC12h; for Cmax: median Cmax
advanced cancer = conditions: 5-day, every 12 hour dosing; highest dose level 1300 mg twice daily for five days; ref [4]; cited from earlier work
[2] = test system: acute myeloid leukemia (AML); assay: Phase 1 dose escalation: clinical response; type: in vivo, human
In short: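 Bone marrow aspiration and biopsy were done within two weeks before therapy and repeated on days 26–28 of each 28-day cycle. Blood counts were taken at least weekly. Response was scored by International Working Group criteria. Intra-patient escalation was allowed if no CR after cycle 1. Patients without PR or clinical improvement after 6 cycles were deemed treatment failures.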

MDS = conditions: above 400 mg bid, 21-day bid dosing; ref [6]; cited from earlier work
solid tumor = conditions: 900 mg bid dose level, week-on, week-off; ref [7]; cited from earlier work
[3] = test system: previously untreated AML or MDS; conditions: 600 mg bid, 21 day schedule, older patients with previously untreated AML or MDS; ref [5]; cited from earlier work
farnesyl transferase = conditions: correlative studies in patients; ref [6]–[8]; cited from earlier work
[4] = test system: patients with acute myeloid leukemia (AML); assay: Phase 1 dose escalation, week-on week-off oral tipifarnib: toxicity, DLT and MTD; type: in vivo, human
In short: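 Adult patients with AML (M3 excluded) received oral test compound twice daily on days 1–7 and 15–21 of 28-day cycles in 3+3 cohorts. AEs were graded by NCI CTCAE v3.0 from clinic review and patient diaries. DLT was any possibly drug-related […] nonhematologic toxicity (excluding palliated GI events and corrected electrolytes), or non-reversible grade 4 hematologic toxicity without blasts. MTD was ≤1 of 6 with DLT in cycle 1.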

[5] = two patients with decreased blasts, day 1
[6] = two patients with decreased blasts, day 5
[7] = 1200 mg bid, Subsequent courses

## Cn1cncc1[C@@](N)(c1ccc(Cl)cc1)c1ccc2c(c1)c(-c1cccc(Cl)c1)cc(=O)n2C [tipifarnib, Tipifarnib]
[1]; low, Day 5, 1400 mg bid
  Tmax: 3 h
[1]; median, Day 1, 1400 mg
  Tmax: 3.1 h
[1]; median, Day 5, 1400 mg bid
  Tmax: 4 h
[1]; remaining patients, day 1
  AUC(0-t): 7580 ng·h/mL
  Cmax: 1290 ng/mL
[1]; remaining patients, day 5
  AUC(0-t): 4320 ng·h/mL
  Cmax: 881 ng/mL
[1]; [5]
  AUC(0-t): 16300 ng·h/mL
  Cmax: 2440 ng/mL
[1]; [6]
  AUC(0-t): 13200 ng·h/mL
  Cmax: 2550 ng/mL
[1]; on both day 1 and day 5
  fold higher median AUC and Cmax in the two patients with decreased blasts vs median of the non-responders: 2–3 fold
[1]; present data taken together with earlier studies
  pharmacokinetic behavior (dose linearity): linear up to doses as high as 1400 mg bid
Advanced cancer
  protocol-defined maximum tolerated dose (MTD): not achieved
[2]; 800 mg bid
  Responses: 1 CMML patient cleared leukemic blasts
[2]; 800 mg bid, one patient, over 3 cycles
  marrow blasts, change: from 36% to 10%
[2]; 1000 mg bid
  Responses: 1 CR went to transplant
[2]; 1200 mg bid
  Responses: 2 CRs, 1 marrow response (from 50%-7% blasts)
[2]; 1200 mg bid, individual CR patients
  duration of CR: one month
[2]; 1400 mg bid
  Responses: minor responses
[2]; 1400 mg bid, two patients
  decrease of bone marrow blasts: ≥ 50%
[2]; all dose levels, 44 patients, 1000 mg and 1200 mg bid
  complete remissions (CR) seen: 3
[2]; expansion group, 7 patients at MTD 1200 mg bid
  complete responses in expansion group: no complete responses
[2]; lower dose levels (below 1000 mg bid)
  formal responses: No formal responses
MDS
  dose limiting toxicities: headache, fatigue, confusion, and vision changes
Solid tumor
  DLT: grade 3 fatigue
[3]
  partial response, patients: 10%
Farnesyl transferase
  duration of farnesyl transferase inhibition after administration: seven days
[4]; 400 mg bid
  # DLTs: 1
  DLT descriptions: hepatic
[4]; 1200 mg bid
  # DLTs: 1
  DLT descriptions: renal
[4]; 1200 mg bid, Course 1
  ALT, SGPT toxicity, Grade 2: 2
  Anorexia, Grade 2: 2
  Bilirubin toxicity, Grade 2: 2
  Creatinine toxicity, Grade 2: 2
  Creatinine toxicity, Grade 3: 1
  Dehydration, Grade 2: 1
  Fatigue, Grade 2: 3
  Hypoalbuminemia, Grade 2: 2
  Nausea, Grade 2: 1
  Nausea, Grade 3: 1
  Rash / desquamination, Grade 2: 1
  Vomiting, Grade 2: 2
[4]; [7]
  ALT, SGPT toxicity, Grade 3: 1
  AST, SGOT toxicity, Grade 2: 1
  Anorexia, Grade 2: 1
  Ataxia, Grade 3: 1
  Bilirubin toxicity, Grade 2: 1
  Constipation, Grade 2: 1
  Creatinine toxicity, Grade 2: 3
  Fatigue, Grade 3: 2
  Febrile neutropenia, Grade 3: 1
  Hyperglycemia, Grade 2: 2
  Hypoalbuminemia, Grade 2: 2
  Nausea, Grade 2: 2
  Restless leg syndrome, Grade 2: 1
  Syncope (fainting), Grade 3: 1
  Vomiting, Grade 2: 2
  Weight loss, Grade 2: 1
[4]; 1400 mg bid
  # DLTs: 2
  DLT descriptions: renal
[4]; 1600 mg bid
  # DLTs: 2 ^*
  DLT descriptions: hepatic, renal ^*
[4]; oral twice daily, days 1–7 and 15–21 of each 28-day cycle, first-cycle DLT
  maximum tolerated dose (MTD): 1200 mg bid
